Activity calls are given as the source filed them.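 How the source made its calls: active means luminescence gain over solvent baseline above 10% of the positive control response, limit may shift with hit yield; inactive means the rest, including opposite-direction effects.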

Test system in one assay: not listed separately
Put plainly: HIF pathway activators, HRE-luciferase reporter, dose response, cell-based, U2OS HRE-luc, luminescence, dry powder, set 2 (AID 488805). To be noted: U2OS HRE-luciferase reporter, HIF pathway activation, luminescence; at 0.056 µM; hits give high values. The method in brief: (§1)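 material = U2OS cells with HRE-luciferase reporter | quantity = 6,000 cells per well | times = compound exposure 24 h at 37 °C, 21% O2 | detection = luciferase luminescence measured with Steady-Glo reagent | dosing = compound dose series of 8 points, 3-fold steps | buffer or medium = phenol red-free DMEM with 10% fetal bovine serum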
A general note: Reporter assays use an easily measured gene product as a stand-in for the process of interest.
As to `O=C(NC1CCc2ccccc2C1)c1cc(-c2ccccc2)on1` (stereo unspecified), the max activation is -4.31% (inactive). Take `O=C(Nc1ncc2ccccc2n1)c1cc(-c2ccccc2)on1`: the max activation is 0.964% (inactive). Still for that read-out and setting: the same measure for `Cc1ccc(CNC(=O)c2cc(-c3ccccc3)on2)cc1`: -4.17% (inactive); for `O=C(c1cc(-c2ccccc2)on1)N1CCC(CO)CC1`: -6.22% (inactive); for `O=C(Nc1nnc(-c2ccccc2)s1)c1cc(-c2ccccc2)on1`: -3.85% (inactive). On the same count and under the same terms, in the case of `O=C(NCc1ccccc1)c1cc(-c2ccccc2)on1` it was 1.94% (inactive); in that of `Cn1c(NC(=O)c2cc(-c3ccccc3)on2)nc2ccccc21`, 1.19% (inactive); in that of `O=C(NCCN1CCCCC1)c1cc(-c2ccccc2)on1`, -1.17% (inactive).

The assay is the same for the next values; noted with them: U2OS HRE-luciferase reporter, HIF pathway activation, luminescence; at 0.16 µM; hits give high values.
Turning to `O=C(NCC1CCCCC1)c1cc(-c2ccccc2)on1`, the max activation is 1.14% (inactive).

The assay is the same for the next values; noted with them: U2OS HRE-luciferase reporter, HIF pathway activation, luminescence; at 0.5 µM; hits give high values.
Take `CN(C)CCNC(=O)c1cc(-c2ccccc2)on1`: the max activation is -2.73% (inactive). The same measure, in the same setting: in the case of `O=C(Nc1cn2ccccc2n1)c1cc(-c2ccccc2)on1` it was -5.84% (inactive); in that of `O=C(Nc1ncc(-c2ccccc2)o1)c1cc(-c2ccccc2)on1`, -7.77% (inactive); in that of `Cc1cccc(CNC(=O)c2cc(-c3ccccc3)on2)c1`, -4.69% (inactive).

Take `Cc1ccccc1CNC(=O)c1cc(-c2ccccc2)on1`: the max activation is 2.16% (inactive). As to `Cn1c(-c2ccccc2)cnc1Nc1nc(-c2ccccn2)nnc1-c1ccccc1`, the max activation was -0.998% (inactive). Still for that read-out and setting: in the case of `O=C(Nc1ccc2ccccc2n1)c1cc(-c2ccccc2)on1` it was -5.52% (inactive).

Still in this assay, the particulars now being: U2OS HRE-luciferase reporter, HIF pathway activation, luminescence; at 4.6 µM; hits give high values.
Regarding `O=C(NC1Cc2ccccc2C1)c1cc(-c2ccccc2)on1`, the max activation was 2.61% (inactive).

On to `CC(C)(C)CCNC(=O)c1cc(-c2ccccc2)on1`, for which the max activation is 1.55% (inactive). Same read-out and setting: the same measure for `O=C(c1cc(-c2ccccc2)on1)N1CCN(c2ccncc2)CC1`: 6.21% (inactive); for `O=C(Nc1nc(-c2ccccc2)cs1)c1cc(-c2ccccc2)on1`: 6.53% (inactive). Same read-out and setting: in the case of `O=C(c1cc(-c2ccccc2)on1)N1CCC(N2CCOCC2)CC1` it was 1.93% (inactive); in that of `O=C(Nc1nc2ccccc2s1)c1cc(-c2ccccc2)on1`, -2.04% (inactive).

Staying with this assay, now noted: U2OS HRE-luciferase reporter, HIF pathway activation, luminescence; at 13.5 µM; hits give high values.
Turning to `O=C(NCC1CC1)c1cc(-c2ccccc2)on1`, the max activation was 7.82% (inactive).

With `O=C(NCCCO)c1cc(-c2ccccc2)on1`, the max activation was 8.74% (inactive).

Staying with this assay, now noted: U2OS HRE-luciferase reporter, HIF pathway activation, luminescence; at 38 µM; hits give high values.
As for `O=C(c1cc(-c2ccccc2)on1)N1CCC(N2CCCC2)CC1`, the max activation is 3.88% (inactive). Same read-out and setting: in the case of `O=C(c1cc(-c2ccccc2)on1)N1CCc2cccnc21` it was 2.94% (inactive); in that of `O=C(Nc1cnc2ccccc2c1)c1cc(-c2ccccc2)on1`, 2.22% (inactive).

`Cc1cccc(NC(=O)c2cc(-c3ccccc3)on2)n1`: the max activation was -6.71% (inactive).

Consider `Cc1ccc(NC(=O)c2cc(-c3ccccc3)on2)cn1`, for which the max activation is 4.68% (inactive). The same measure, in the same setting: the same measure for `CN1CCN(C(=O)c2cc(-c3ccccc3)on2)CC1`: -5.2% (inactive); for `Cn1c(-c2ccccc2)cnc1NC(=O)c1cc(-c2ccccc2)on1`: 2.14% (inactive).

The next assay deals with U2OS HRE-luciferase reporter, HIF pathway activation, luminescence. Described as above.
Settings: not given
The method in brief: as §1
In the case of `Cc1ccccc1CNc1nc(-c2ccccn2)nnc1-c1ccccc1`, the AC50 was 6.05 µM. Still for that read-out and setting: in the case of `Cc1ccc(CNc2nc(-c3ccccn3)nnc2-c2ccccc2)cc1` it was 3.29 µM; in that of `c1ccc(-c2nnc(-c3ccccn3)nc2NCC2CCCCC2)cc1`, 3.12 µM; in that of `OCC1CCN(c2nc(-c3ccccn3)nnc2-c2ccccc2)CC1`, 18.7 µM. Still for that read-out and setting: the same measure for `c1ccc(-c2nnc(-c3ccccn3)nc2NCC2CC2)cc1`: 12.3 µM; for `c1ccc(CNc2nc(-c3ccccn3)nnc2-c2ccccc2)cc1`: 7.03 µM; for `c1ccc(-c2nnc(-c3ccccn3)nc2Nc2cnc3ccccc3n2)cc1`: 6.4 µM. Regarding `CN(C)c1nc(-c2ccccn2)nnc1-c1ccccc1`, the AC50 was 11.7 µM.

In the case of `Cc1cccc(CNc2nc(-c3ccccn3)nnc2-c2ccccc2)c1`, the AC50 was 3.29 µM. For the molecule `CN1CCN(c2nc(-c3ccccn3)nnc2-c2ccccc2)CC1`, the AC50 is 14.5 µM.

Regarding `OCCCNc1nc(-c2ccccn2)nnc1-c1ccccc1`, the AC50 was 21.3 µM. The same measure, in the same setting: the same measure for `c1ccc(-c2nnc(Nc3nc(-c4ccccn4)nnc3-c3ccccc3)s2)cc1`: 6.81 µM; for `c1ccc(-c2nnc(-c3ccccn3)nc2NCCCN2CCOCC2)cc1`: 11 µM; for `c1ccc(-c2nnc(-c3ccccn3)nc2N2CCC(N3CCOCC3)CC2)cc1`: 8.79 µM. Same read-out and setting: in the case of `c1ccc(-c2nnc(-c3ccccn3)nc2NCCN2CCOCC2)cc1` it was 18.1 µM; in that of `C=CCNc1nc(-c2ccccn2)nnc1-c1ccccc1`, 8.3 µM.

For `O=C(NCCCN1CCOCC1)c1cc(-c2ccccc2)on1`, the half-maximal activity concentration (AC50) is 9.51 µM. Still for that read-out and setting: in the case of `c1ccc(-c2nnc(-c3ccccn3)nc2Nc2nc3ccccc3s2)cc1` it was 8.19 µM. On the same count and under the same terms, the same measure for `O=C(NCCCCO)c1cc(-c2ccccc2)on1`: 10.5 µM; for `Cc1cccc(Nc2nc(-c3ccccn3)nnc2-c2ccccc2)n1`: 25.6 µM; for `CC(C)(C)CCNc1nc(-c2ccccn2)nnc1-c1ccccc1`: 2.59 µM. As to `O=C(NCCCn1ccnc1)c1cc(-c2ccccc2)on1`, the AC50 is 8.16 µM.

For the molecule `Cc1ccc(Nc2nc(-c3ccccn3)nnc2-c2ccccc2)cn1`, the AC50 was 27.9 µM. Turning to `c1ccc(-c2nnc(-c3ccccn3)nc2N2CCN(c3ccncc3)CC2)cc1`, the AC50 was 8.32 µM.

As to `c1ccc(-c2csc(Nc3nc(-c4ccccn4)nnc3-c3ccccc3)n2)cc1`, the AC50 was 2.84 µM.

What is called AC50 is the midpoint of the concentration-response curve, whichever way the signal moves.
